Calls of active or inactive are those of the source. No cut-off for these calls is given here.
How the values were obtained:
Mus musculus [1] = experiment: Antiinflammatory effect in CD1 mouse ear dermatitis model assessed as reduction in vascular changes at 0.4 umol administered topically per cm'2 of ear measured after 6 hrs post dermatitis induction relative to control; type: functional, organism-based
Outline: (§1)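 Male CD-1 mice (28–32 g) anesthetized with ketamine 145 mg/kg ip; right ear (about 1 cm2) given 80 μg croton oil in 15 μL acetone with test substance co-applied in acetone; controls irritant only; left ear untreated. Ears fixed in 10% formalin, paraffin-embedded, 10 μm sections stained hematoxylin-eosin or Giemsa, examined by light microscopy at set times after induction.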

[2] = tested on: Radical scavenging activity; experiment: Antioxidant activity assessed as DPPH free radical scavenging activity after 30 mins by spectrophotometry; type: functional
Mus musculus [3] = experiment: Antiinflammatory effect in CD1 mouse ear dermatitis model assessed as reduction in mast cell degranulation at 0.4 umol administered topically per cm'2 of ear measured after 6 hrs post dermatitis induction relative to control; type: functional, organism-based; outline: as §1
Mus musculus [4] = experiment: Antiinflammatory effect in CD1 mouse ear dermatitis model assessed as reduction in leukocyte infiltration-based myeloperoxidase at 0.4 umol administered topically per cm'2 of ear measured after 6 hrs post dermatitis induction relative to control; type: functional, organism-based
Outline: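 CD-1 mice, croton oil 80 μg in acetone on right ear with topical test substance; ear punch (6 mm) homogenized in 0.1 M sodium acetate pH 4.2 with 0.1% HTAB, centrifuged 15000g 5 min; supernatant myeloperoxidase measured with TMB (2.83 mM) and 0.7 mM H2O2, 5 min at 25 °C, stopped with acetic acid, A620; duplicates; units = nM TMB oxidized/min.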

Mus musculus [5] = experiment: Antiinflammatory effect in CD1 mouse ear dermatitis model assessed as reduction in cellular changes at 0.4 umol administered topically per cm'2 of ear measured after 6 hrs post dermatitis induction relative to control; type: functional, organism-based; outline: as §1
Mus musculus [6] = experiment: Antiinflammatory effect in CD1 mouse ear dermatitis model assessed as preservance of mast cell degranulation at 0.4 umol administered topically per cm'2 of ear measured after 6 hrs post dermatitis induction relative to control; type: functional, organism-based; outline: as §1

Row | Compound | inhibition (Mus musculus [1]) | IC50 [2] | IC50 ([2]; read-out: IC50) [µM] | inhibition (Mus musculus [3]) | inhibition (Mus musculus [4]) | inhibition (Mus musculus [5]) | inhibition (Mus musculus [6])
1 | COc1ccc(-c2cc3cc(CCCO)ccc3o2)c(O)c1 | Active | Dose-dependent effect | 42.3 | Active | Active | Active | Active
2 | C/C=C/c1ccc2c(c1)[C@@H](C)[C@H](c1ccc(O)cc1)O2 | Active |  |  | Active | Active | Active | Active
3 | C/C=C/c1ccc2oc(-c3ccc(O)cc3OC)cc2c1 [RATANIAPHENOL III] |  | Dose-dependent effect | 36.3 |  |  |  | 
4 | C/C=C/c1ccc2oc(-c3ccc(OC)cc3O)cc2c1 [RATANIAPHENOL I] |  | Dose-dependent effect | 24.2 |  |  |  | 
5 | C/C=C/c1ccc2oc(-c3ccc(O)cc3O)cc2c1 |  | Dose-dependent effect | 22.1 |  |  |  | 
6 | COc1cc(O)ccc1-c1cc2cc(CCCO)ccc2o1 |  | Dose-dependent effect | 37.7 |  |  |  | 

Source: ChEMBL document CHEMBL2146414, “Lignan derivatives from Krameria lappacea roots inhibit acute inflammation in vivo and pro-inflammatory mediators in vitro” (J Nat Prod, 2011)
